In PubChem BioAssay:
Calls of active or inactive are those of the source.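 How the source made its calls, unless noted: active means inhibition at or above 50% at 10 µM; inactive means inhibition below 50%.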

Experiments:
[1] = inhibitors of TNFa-induced NFkB p65 translocation, primary screen, imaging, HUVEC, MLSMR starter and 10KST1 sets (AID 438;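 active means inhibition above 20% together with a positive visual image hit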;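 further: compound added about 3h40 before a 20 min TNFalpha stimulation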;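 on inhibition: signal is the nuclear over cytoplasmic p65 intensity ratio per well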); conditions: HUVEC TNFa-induced p65 nuclear translocation; cell count: measured here: nuclei count (cytotoxicity indicator), at 2.08 µM; inhibition: at 2 µM, stronger effect = higher value, 0% TNFa-plus-vehicle, 100% no-TNFa wells
[2] = reduction of polyQ htt aggregates in cells – imaging, exon1htt(103Q)mCFP cells, high-content imaging, primary screen (AID 483;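 active means visual image review flags a hit and inhibition of aggregation exceeds 20%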;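 further: compound exposure lasted 3 days before fixation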;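 on nuclei count: percent of the per-plate median nuclei count of sample wells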); conditions: exon1htt(103Q)mCFP cell line, aggregate imaging, at 2 µM; inhibition of aggregation: stronger effect = higher value; nuclei count: measured here: cell count, toxicity
[3] = endothelial E-selectin expression blockers – imaging, HUVEC, immunofluorescence, MLSMR starter and 10KST1 sets, primary screen (AID 487;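 active means visually confirmed hit in the image check and inhibition above 20%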;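 on inhibition: signal is fraction of cell area covered by stained E-selectin grains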;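 on nuclei count: 100% = median nuclei count of all wells on the same plate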); conditions: HUVEC TNFalpha-induced E-selectin immunofluorescence imaging, at 2 µM; inhibition: stronger effect = higher value; nuclei count: measured here: cell number, toxicity
[4] = target: Voltage-gated potassium channel subunit beta-2 (Rattus norvegicus) (UniProt P62483); assay: inhibitors of rat Kvbeta2 reductase activity – biochemical, NADPH fluorescence, primary screen (AID 622;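 active means fluorescence slope higher than the sample average by over 3 SD, cut at about -0.22 in these data, passing the limit was not always enough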;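 further: slope of raw intensity against log time taken from 70 to 1610 s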); conditions: recombinant KvBeta, 4-cyanobenzaldehyde reduction, at 10 µM, stronger effect = higher value
Voltage-gated potassium channel subunit beta-2 (Rattus norvegicus), sequence (P62483 whole entry, looked up): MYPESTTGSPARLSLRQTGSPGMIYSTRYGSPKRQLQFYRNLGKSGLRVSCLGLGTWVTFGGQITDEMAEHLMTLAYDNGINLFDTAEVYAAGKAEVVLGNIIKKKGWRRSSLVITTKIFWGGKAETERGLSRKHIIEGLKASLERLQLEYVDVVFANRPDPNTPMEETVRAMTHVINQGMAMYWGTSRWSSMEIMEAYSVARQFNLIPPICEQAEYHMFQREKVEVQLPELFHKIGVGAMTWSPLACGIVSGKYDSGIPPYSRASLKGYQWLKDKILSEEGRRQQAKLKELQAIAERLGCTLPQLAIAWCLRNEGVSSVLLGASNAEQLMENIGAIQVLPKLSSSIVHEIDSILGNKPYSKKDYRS

[5] = target: Voltage-gated potassium channel subunit beta-2 (Rattus norvegicus) (UniProt P62483); assay: enhancers of rat Kvbeta2 NADPH turnover – biochemical, NADPH fluorescence, primary screen (AID 623;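 active means NADPH fluorescence slope more negative than the mean of all samples by about 3 SD, 99.7% confidence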;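 further: fluorescence intensity change per second fitted from 20 to 320 s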); conditions: Recombinant KvBeta, NADPH fluorescence decrease slope, 10 min; at 10 µM; stronger effect = lower value
[6] = target: Muscarinic acetylcholine receptor M4 (Homo sapiens) (UniProt P08173); assay: M4-linked GIRK flux change, two-sided – cell-based, HEK293 M4/GIRK, thallium flux, BTC-AM, M4 allosteric agonist project, primary screen (AID 625;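 active means fluorescence slope after compound addition differing from the mean of all tested samples at 99.7% confidence, mostly higher but some lower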;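 further: thallium influx through GIRK channels coupled to M4 in HEK293 cells with BTC-AM dye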); conditions: at 10 µM, actives lie on both sides
Muscarinic acetylcholine receptor M4 (Homo sapiens), sequence (P08173 whole entry, looked up): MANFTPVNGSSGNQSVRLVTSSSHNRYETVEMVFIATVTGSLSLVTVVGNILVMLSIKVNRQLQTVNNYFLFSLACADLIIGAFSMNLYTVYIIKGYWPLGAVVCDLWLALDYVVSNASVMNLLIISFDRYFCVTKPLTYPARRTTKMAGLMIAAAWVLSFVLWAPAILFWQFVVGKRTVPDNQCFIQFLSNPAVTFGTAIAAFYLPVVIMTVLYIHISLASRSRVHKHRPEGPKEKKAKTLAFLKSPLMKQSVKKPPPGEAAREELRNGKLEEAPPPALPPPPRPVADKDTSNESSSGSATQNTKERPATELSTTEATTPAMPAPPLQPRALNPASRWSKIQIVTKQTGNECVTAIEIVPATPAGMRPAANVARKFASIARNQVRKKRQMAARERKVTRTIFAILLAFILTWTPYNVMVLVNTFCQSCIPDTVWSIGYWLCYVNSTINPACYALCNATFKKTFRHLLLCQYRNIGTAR
Outline: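 System: HEK293 cells with M4 receptor and GIRK channels | Incubation: Cells overnight at 37 °C, BTC-AM loading 1 h, reads 2 min total | Technique: Kinetic BTC-AM fluorescence sampled at 1 Hz, 10 s pre-addition baseline | Measure: Post-addition slope, 15–24 s, of baseline-normalized fluorescence | Control set: Carbachol positive, DMSO negative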

[7] = blockers of RIG-like receptor reporter activation – cell-based, Sendai virus stimulus, luciferase, 10K MLSCN set, TLR/RLR signaling modifier project, primary screen (AID 602276); conditions: HEK293 RL24 IRF3 luciferase reporter, at 10 µM, stronger effect = higher value;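 further: firefly luciferase from ISG56 promoter only with Renilla not read in this screen; 0% = Sendai virus plus DMSO and 100% = medium plus DMSO without virus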
[8] = TLR3 IRF3 reporter activation blockers – cell-based, poly I:C stimulus, luciferase, 10K MLSCN set, primary screen (AID 602277;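 active means inhibition of the reporter signal at or above 50%; inactive means inhibition below 50%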); conditions: HEK293-TLR3 RL24 IRF3 luciferase reporter, at 10 µM, stronger effect = higher value

Row | Compound | cell count [1] | inhibition [1] | inhibition of aggregation [2] | nuclei count [2] | inhibition [3] | nuclei count [3] | fluorescence slope [4] | NADPH fluorescence slope [5] | fluorescence slope [6] | inhibition [7] | inhibition [8]
1 | Cc1cccc(C(=O)N2CCN(C(=O)c3cccc(C)c3)C(C)C2)c1 (stereo not drawn) | 394 | -3.8% (inactive) | 3.6% (inactive) | 113% | -31.8% (inactive) | 114% | -0.311 (inactive) | 1.4e-05 (inactive) | 0.00692 (inactive) | -15.5% (inactive) | -12% (inactive)
2 | CCOC(=O)c1[nH]c(C)c(C(=O)Nc2cc(OC)ccc2OC)c1C | 671 | -5.9% (inactive) | -3.7% (inactive) | 2.5% | -153% (inactive) | 111% | -0.415 (inactive) | 4.7e-05 (inactive) | 0.00644 (inactive) | 30.4% (inactive) | 51.4% (active)
3 | Cc1ccccc1CS(=O)(=O)Cc1ccc(C(=O)NCCCN2CCOCC2)o1 | 434 | 5% (inactive) | -1.9% (inactive) | 99% | -156% (inactive) | 120% | -0.586 (inactive) | -2.7e-05 (inactive) | 0.00703 (inactive) | -17.1% (inactive) | -16.4% (inactive)
4 | Cc1ccc(F)cc1NC(=O)Cc1nn(C)c(=O)c2ccccc12 | 247 | 0.9% (inactive) | 4.8% (inactive) | 93.3% | 17.2% (inactive) | 102% | -0.555 (inactive) | -2.8e-05 (inactive) | 0.00476 (inactive) | 7.41% (inactive) | -19% (inactive)
5 | O=C(Nc1ccc2nn(-c3ccccc3)nc2c1)c1ccc(Br)o1 | 355 | -1.7% (inactive) | 9.1% (inactive) | 106% | 6.4% (inactive) | 101% | -0.213 (inactive) | -2.9e-05 (inactive) | 0.00781 (inactive) | -22.8% (inactive) | -70.4% (inactive)
6 | CCOC(=O)C1CCCN(Cc2nc(N)nc(Nc3ccccc3)n2)C1 (stereo not drawn) | 741 | -4.7% (inactive) | -2.7% (inactive) | 104% | -49.1% (inactive) | 106% | -0.57 (inactive) | -4.6e-05 (inactive) | 0.0052 (inactive) | 22.1% (inactive) | 16.8% (inactive)
7 | CCn1nnc(-c2ccccc2NC(=O)c2ccc(-n3cnnn3)cc2)n1 | 333 | -2.5% (inactive) | -19% (inactive) | 97.1% | 1.4% (inactive) | 90.6% | -0.5 (inactive) | -0.000135 (inactive) | 0.00365 (inactive) | 15.3% (inactive) | 15.5% (inactive)
8 | CC(Oc1ccccc1)C(=O)N1CCCc2ccccc21 (stereo not drawn) | 474 | 9.1% (inactive) | -2.8% (inactive) | 118% | -43.6% (inactive) | 112% | -0.239 (inactive) | 1.4e-05 (inactive) | 0.00527 (inactive) | 2.1% (inactive) | 29.5% (inactive)
9 | O=C(COC(=O)c1ccco1)NCc1cccs1 | 516 | -13% (inactive) | -4.6% (inactive) | 93.5% | 7.8% (inactive) | 88.2% | -0.534 (inactive) | -5.7e-05 (inactive) | 0.0055 (inactive) | 5.62% (inactive) | 5.96% (inactive)
10 | CCN1C(=O)NC(c2cc(Br)ccc2OC)C(C(=O)OC)=C1C (stereo not drawn) | 451 | -13.1% (inactive) | 2.4% (inactive) | 92% | -25.6% (inactive) | 89.2% | -0.491 (inactive) | 3.4e-05 (inactive) | 0.00605 (inactive) | -1.28% (inactive) | 17.3% (inactive)
11 | CCCS(=O)(=O)N1CCN(C(=O)CCC2CCCC2)CC1 | 222 | 8.5% (inactive) | 15.8% (inactive) | 77.9% | -18.1% (inactive) | 148% | -0.435 (inactive) | -3.3e-05 (inactive) | 0.00496 (inactive) | 10.9% (inactive) | 17.4% (inactive)
12 | Cc1ccc(OC(=O)CCc2c(C)nc3ncnn3c2C)cc1 | 634 | -10.5% (inactive) | 18.7% (inactive) | 130% | -84.1% (inactive) | 112% | -0.551 (inactive) | 9.9e-06 (inactive) | 0.00538 (inactive) | 0.226% (inactive) | 8.51% (inactive)
13 | Cc1nn(-c2ccc(F)cc2)c2sc(C(=O)OCC(=O)N3CCC(C)CC3)cc12 | 359 | -4.2% (inactive) | -8.8% (inactive) | 95.7% | 0.8% (inactive) | 106% | -0.514 (inactive) | -3.9e-05 (inactive) | 0.00495 (inactive) | -2.34% (inactive) | -1.01% (inactive)
14 | Cc1nnc(SCc2cnc(-c3ccccc3)o2)[nH]c1=O | 332 | -2.2% (inactive) | 12.4% (inactive) | 92.7% | -82.5% (inactive) | 118% | -0.591 (inactive) | -1.9e-05 (inactive) | 0.00323 (inactive) | 10.2% (inactive) | 12.4% (inactive)
15 | CCOC(=O)c1sc(C)c2c1NC(C)(c1cccs1)NC2=O (stereo not drawn) | 674 | -2% (inactive) | -5.5% (inactive) | 104% | -10.7% (inactive) | 101% | -0.49 (inactive) | 1.8e-05 (inactive) | 0.00453 (inactive) | 5.21% (inactive) | 10.9% (inactive)
16 | CCOC(=O)N1CCC(Nc2c(-c3ccc(C)cc3)c(=O)c2=O)CC1 | 801 | -12.2% (inactive) | 26.1% (inactive) | 89.2% | -33.6% (inactive) | 106% | -0.471 (inactive) | -3.2e-05 (inactive) | 0.007 (inactive) | 2.25% (inactive) | 16.5% (inactive)
17 | Cc1ccc(NC2=NC(c3ccccc3)n3c(nc(C)cc3=O)N2)cc1 (stereo not drawn) | 568 | -5.6% (inactive) | -4.2% (inactive) | 89.6% | -13% (inactive) | 90.9% | -0.529 (inactive) | 3.4e-05 (inactive) | 0.00472 (inactive) | 14.2% (inactive) | 19.7% (inactive)
18 | Cn1cnnc1Sc1nc2c(c(=O)n(C)c(=O)n2C)n1C | 613 | -33.7% (inactive) | 11.6% (inactive) | 90.4% | -50.7% (inactive) | 100% | -0.547 (inactive) | 2.3e-05 (inactive) | 0.00524 (inactive) | -1.17% (inactive) | 9.62% (inactive)
19 | CCCn1c(=O)c2ccccc2n2c(SCc3cc(=O)n4ccsc4n3)nnc12 | 556 | -10.8% (inactive) | -7% (inactive) | 90.4% | -8.3% (inactive) | 136% | -0.479 (inactive) | 1.9e-05 (inactive) | 0.00554 (inactive) | 1.22% (inactive) | 12% (inactive)
20 | CCC(=O)Nc1ccc(F)c(Cl)c1 | 292 | 1.5% (inactive) | 7.9% (inactive) | 108% | -76% (inactive) | 124% | -0.538 (inactive) | 9.9e-07 (inactive) | 0.0059 (inactive) | 21.2% (inactive) | 13.9% (inactive)
21 | C=CCC(NCc1ccco1)c1ccc(OC)cc1OC (stereo not drawn) | 697 | 7.5% (inactive) | 4.4% (inactive) | 110% | -94.5% (inactive) | 108% | -0.597 (inactive) | 2.3e-05 (inactive) | 0.00584 (inactive) | 12.6% (inactive) | 18.9% (inactive)
22 | COc1ccc(NC(=O)Nc2cc(C)ccc2OC)cc1 | 217 | 8.3% (inactive) | -1.8% (inactive) | 98.6% | -133% (inactive) | 120% | -0.422 (inactive) | -0.00041 (inactive) | 0.00547 (inactive) | -39.1% (inactive) | -80.2% (inactive)
23 | CCn1c(CNc2ccc(C)cc2)nnc1SCC(=O)NCc1ccccc1 | 648 | 13.4% (inactive) | 5.4% (inactive) | 81.4% | -45% (inactive) | 115% | -0.486 (inactive) | 0.000173 (inactive) | 0.00606 (inactive) | -9.51% (inactive) | -4.1% (inactive)
24 | CCCN(CCC)CCNC(=O)C(NS(=O)(=O)c1ccc2c(c1)CCC(=O)N2)c1ccccc1 (stereo not drawn) | 524 | 0.7% (inactive) | -8.1% (inactive) | 98.1% | -17.1% (inactive) | 112% | -0.555 (inactive) | -5e-05 (inactive) | 0.00588 (inactive) | 8.32% (inactive) | 24.9% (inactive)
25 | CCOC(=O)Nc1sc(=S)n(C)c1C | 719 | -12.5% (inactive) | -2.4% (inactive) | 95.3% | 15.9% (inactive) | 95.4% | -0.545 (inactive) | 2.1e-05 (inactive) | 0.00684 (inactive) | 12.9% (inactive) | 28.8% (inactive)
26 | CCn1c(=O)n(CC(=O)Nc2cc(OC)ccc2OC)c(=O)c2ccccc21 | 696 | -1.6% (inactive) | 17.9% (inactive) | 63.6% | -1.5% (inactive) | 99.5% | -0.564 (inactive) | -5.4e-05 (inactive) | 0.00496 (inactive) | 24.5% (inactive) | 23.2% (inactive)
27 | O=C(Nc1ccc(N2CCCC2=O)cc1)c1cccc(F)c1 | 226 | -5.9% (inactive) | 15.3% (inactive) | 90.3% | -11.4% (inactive) | 71.5% | -0.461 (inactive) | 2e-05 (inactive) | 0.00447 (inactive) | -49% (inactive) | -122% (inactive)
28 | Cn1c(CN2CCOCC2)nc2cc(NC(=O)c3ccccc3Cl)ccc21 | 463 | 7.9% (inactive) | -4.3% (inactive) | 102% | -19.9% (inactive) | 113% | -0.588 (inactive) | -2.3e-05 (inactive) | 0.00633 (inactive) | 8.55% (inactive) | 2.36% (inactive)
